Data reported in ChEMBL document CHEMBL4376814, “Novel cyclin-dependent kinase 9 (CDK9) inhibitor with suppression of cancer stemness activity against non-small-cell lung cancer” (Eur J Med Chem, 2019).

Assays:
[1] = test system: Tyrosine-protein kinase Blk (Homo sapiens), P51451 [UNDEFINED MUTATION]; experiment: Inhibition of full-length recombinant human BLK M287V mutant at 1 uM using poly(Glu, Tyr) 4:1 as substrate measured after 40 mins in presence of [gamma33P]ATP by scintillation counting method relative to control
Sequence of Tyrosine-protein kinase Blk (Homo sapiens), P51451 [UNDEFINED MUTATION] (P51451 whole entry, looked up, stated change not applied): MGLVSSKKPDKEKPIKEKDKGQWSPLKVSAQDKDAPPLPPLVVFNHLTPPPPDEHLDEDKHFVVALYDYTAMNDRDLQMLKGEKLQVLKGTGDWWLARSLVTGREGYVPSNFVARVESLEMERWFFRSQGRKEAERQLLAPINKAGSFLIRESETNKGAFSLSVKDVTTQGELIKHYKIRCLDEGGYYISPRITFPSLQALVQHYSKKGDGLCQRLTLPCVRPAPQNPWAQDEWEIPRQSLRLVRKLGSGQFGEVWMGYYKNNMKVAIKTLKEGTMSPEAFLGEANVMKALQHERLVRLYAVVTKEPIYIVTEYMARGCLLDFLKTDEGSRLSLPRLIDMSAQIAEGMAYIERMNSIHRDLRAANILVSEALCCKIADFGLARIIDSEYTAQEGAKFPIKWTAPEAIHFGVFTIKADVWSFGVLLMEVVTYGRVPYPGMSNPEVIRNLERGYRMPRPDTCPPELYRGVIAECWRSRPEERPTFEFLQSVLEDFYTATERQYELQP
Method in brief: (§1)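 Percent inhibition of kinase activity at a single compound concentration, measured by the outsourced Eurofins KinaseProfiler panel. Values are the mean of two independent experiments.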

[2] = target: Tyrosine-protein kinase Srms (Homo sapiens) (UniProt Q9H3Y6); experiment: Inhibition of human SRMS at 1 uM by radiometric method relative to control; method in brief: as §1
Sequence of Tyrosine-protein kinase Srms (Homo sapiens) (Q9H3Y6 whole entry): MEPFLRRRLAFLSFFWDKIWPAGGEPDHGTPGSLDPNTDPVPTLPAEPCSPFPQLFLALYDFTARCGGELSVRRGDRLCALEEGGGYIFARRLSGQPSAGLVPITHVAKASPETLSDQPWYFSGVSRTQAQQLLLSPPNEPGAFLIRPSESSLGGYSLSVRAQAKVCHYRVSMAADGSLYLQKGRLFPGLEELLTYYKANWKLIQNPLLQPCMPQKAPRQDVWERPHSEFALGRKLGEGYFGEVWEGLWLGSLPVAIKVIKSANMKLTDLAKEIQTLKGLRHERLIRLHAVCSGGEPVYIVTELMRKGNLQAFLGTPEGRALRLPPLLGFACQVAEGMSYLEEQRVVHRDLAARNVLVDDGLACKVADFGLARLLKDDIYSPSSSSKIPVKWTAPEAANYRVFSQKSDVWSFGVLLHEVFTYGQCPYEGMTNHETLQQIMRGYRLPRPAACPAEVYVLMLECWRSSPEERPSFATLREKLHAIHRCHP

[3] = test system: Serine/threonine-protein kinase Sgk1 (Homo sapiens), O00141 [S422D]; experiment: Inhibition of recombinant human SGK S422D mutant (60 to end residues) at 1 uM using GRPRTSSFAEGKK as substrate measured after 40 mins in presence of [gamma33P]ATP by scintillation counting method relative to control
Sequence of Serine/threonine-protein kinase Sgk1 (Homo sapiens), O00141 [S422D] (O00141 whole entry S422D, the tested form may be a part): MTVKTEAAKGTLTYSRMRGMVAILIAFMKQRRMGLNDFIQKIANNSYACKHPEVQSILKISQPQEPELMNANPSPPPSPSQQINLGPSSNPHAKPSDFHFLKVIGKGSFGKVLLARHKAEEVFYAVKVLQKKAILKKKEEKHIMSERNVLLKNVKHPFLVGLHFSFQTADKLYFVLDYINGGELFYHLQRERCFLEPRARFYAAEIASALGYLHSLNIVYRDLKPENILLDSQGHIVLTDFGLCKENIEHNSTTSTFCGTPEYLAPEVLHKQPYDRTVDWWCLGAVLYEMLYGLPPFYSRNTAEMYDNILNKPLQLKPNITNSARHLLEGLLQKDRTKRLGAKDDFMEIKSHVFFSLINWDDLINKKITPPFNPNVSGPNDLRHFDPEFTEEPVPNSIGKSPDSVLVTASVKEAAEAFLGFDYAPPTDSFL

[4] = target: Ephrin type-B receptor 3 (Homo sapiens) (UniProt P54753); experiment: Inhibition of recombinant human EphB3 (599 to 920 residues) at 1 uM using poly(Glu, Tyr) 4:1 as substrate measured after 40 mins in presence of [gamma33P]ATP by scintillation counting method relative to control
Method in brief: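 Single-point inhibition at 1 µM was measured in the Eurofins KinaseProfiler panel. Values are the mean of two independent experiments.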

[5] = target: Proto-oncogene tyrosine-protein kinase Src (Homo sapiens) (UniProt P12931); experiment: Inhibition of human Src (1 to 530 residues) at 1 uM using GGEEEEYFELVKKKK as substrate measured after 40 mins in presence of [gamma33P]ATP by scintillation counting method relative to control; method in brief: as §1
Sequence of Proto-oncogene tyrosine-protein kinase Src (Homo sapiens) (P12931 2-536 limits assumed): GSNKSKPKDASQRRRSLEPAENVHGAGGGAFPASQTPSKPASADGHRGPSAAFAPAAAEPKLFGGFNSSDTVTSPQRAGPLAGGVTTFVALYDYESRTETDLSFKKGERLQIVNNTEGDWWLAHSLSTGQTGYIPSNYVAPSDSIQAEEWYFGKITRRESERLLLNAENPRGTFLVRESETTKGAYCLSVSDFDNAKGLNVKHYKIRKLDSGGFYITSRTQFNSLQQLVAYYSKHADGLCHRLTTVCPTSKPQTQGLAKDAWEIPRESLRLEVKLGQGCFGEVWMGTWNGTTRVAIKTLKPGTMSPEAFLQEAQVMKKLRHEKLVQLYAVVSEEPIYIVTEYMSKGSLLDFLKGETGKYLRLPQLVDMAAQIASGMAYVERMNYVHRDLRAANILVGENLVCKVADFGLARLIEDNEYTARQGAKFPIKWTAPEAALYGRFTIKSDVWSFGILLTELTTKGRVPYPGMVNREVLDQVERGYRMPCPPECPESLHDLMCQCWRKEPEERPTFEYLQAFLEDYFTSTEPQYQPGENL

MDA-MB-231 = experiment: Antiproliferative activity against human MDA-MB-231 cells assessed as inhibition of cell viability after 72 hrs by CCK-8 assay; type: functional, cell-based; settings: MDA-MB-231, 72 h
Method in brief: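 Cells kept at 37 °C, 5% CO2 in DMEM or RPMI-1640 with 10% FBS and 1% penicillin/streptomycin, then seeded at 3000 cells/well (adherent) or 10,000 cells/well (suspension). Exposed to a range of concentrations for 72 h. CCK-8 added for 1-4 h before reading A450. […] Three independent experiments.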

[6] = target: Ribosomal protein S6 kinase alpha-4 (Homo sapiens) (UniProt O75676); experiment: Inhibition of recombinant human MSK2 (2 to end residues) at 1 uM using GRPRTSSFAEGKK as substrate measured after 40 mins in presence of [gamma33P]ATP by scintillation counting method relative to control
CDK4/Cyclin D3 = CDK4/Cyclin D3 (Homo sapiens, UniProt P11802); experiment: Inhibition of recombinant full-length human CDK4/cyclinD3 using Rb fragment as substrate measured after 40 mins in presence of [gamma33P]ATP by scintillation counting method; type: protein-complex assay
[7] = target: Serine/threonine-protein kinase pim-1 (Homo sapiens) (UniProt P11309); experiment: Inhibition of recombinant full-length human Pim-1 at 1 uM using KKRNRTLTV as substrate measured after 40 mins in presence of [gamma33P]ATP by scintillation counting method relative to control
[8] = target: Dual specificity tyrosine-phosphorylation-regulated kinase 1B (Homo sapiens) (UniProt Q9Y463); experiment: Inhibition of recombinant full-length human DYRK1B at 1 uM using RRRFRPASPLRGPPK as substrate measured after 40 mins in presence of [gamma33P]ATP by scintillation counting method relative to control
[9] = target: Tyrosine-protein kinase FRK (Homo sapiens) (UniProt P42685); experiment: Inhibition of human PTK5 (218 to end residues) at 1 uM using GGEEEEYFELVKKKK as substrate measured after 40 mins in presence of [gamma33P]ATP by scintillation counting method relative to control; method in brief: as §1
Sequence of Tyrosine-protein kinase FRK (Homo sapiens) (P42685 whole entry, the tested form may be a part): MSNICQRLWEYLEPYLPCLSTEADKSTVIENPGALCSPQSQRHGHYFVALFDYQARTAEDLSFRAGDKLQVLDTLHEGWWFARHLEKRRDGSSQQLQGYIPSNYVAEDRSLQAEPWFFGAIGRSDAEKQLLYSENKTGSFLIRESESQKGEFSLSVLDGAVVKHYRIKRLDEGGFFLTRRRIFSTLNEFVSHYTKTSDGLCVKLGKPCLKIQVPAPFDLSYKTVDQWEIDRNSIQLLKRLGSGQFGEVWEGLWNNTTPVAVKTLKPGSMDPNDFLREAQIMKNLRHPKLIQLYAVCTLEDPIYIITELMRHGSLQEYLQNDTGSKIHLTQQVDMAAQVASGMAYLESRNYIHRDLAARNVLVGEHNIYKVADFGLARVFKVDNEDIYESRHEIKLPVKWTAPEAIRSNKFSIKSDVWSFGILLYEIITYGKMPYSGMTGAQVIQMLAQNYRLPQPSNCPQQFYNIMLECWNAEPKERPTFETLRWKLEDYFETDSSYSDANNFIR

[10] = target: Receptor-interacting serine/threonine-protein kinase 2 (Homo sapiens) (UniProt O43353); experiment: Inhibition of human RIPK2 (1 to 299 residues) at 1 uM using myelin basic protein as substrate measured after 120 mins in presence of [gamma33P]ATP by scintillation counting method relative to control; method in brief: as §1
Sequence of Receptor-interacting serine/threonine-protein kinase 2 (Homo sapiens) (O43353 whole entry, the tested form may be a part): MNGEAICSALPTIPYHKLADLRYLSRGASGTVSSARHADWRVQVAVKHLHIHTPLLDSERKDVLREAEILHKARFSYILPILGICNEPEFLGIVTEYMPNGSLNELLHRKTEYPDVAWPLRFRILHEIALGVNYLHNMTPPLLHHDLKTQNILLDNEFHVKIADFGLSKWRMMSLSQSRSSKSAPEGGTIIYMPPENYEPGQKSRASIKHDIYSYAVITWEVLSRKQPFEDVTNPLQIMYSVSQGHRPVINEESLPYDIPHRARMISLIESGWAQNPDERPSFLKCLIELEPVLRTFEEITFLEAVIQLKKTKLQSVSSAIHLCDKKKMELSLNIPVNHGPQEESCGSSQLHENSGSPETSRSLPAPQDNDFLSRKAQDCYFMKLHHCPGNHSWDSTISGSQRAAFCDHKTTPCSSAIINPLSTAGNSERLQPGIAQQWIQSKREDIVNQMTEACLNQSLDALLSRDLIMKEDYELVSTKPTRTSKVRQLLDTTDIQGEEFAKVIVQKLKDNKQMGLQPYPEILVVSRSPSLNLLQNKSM

[11] = Half life in CD-1 mouse liver microsomes at 2 uM in presence of NADPH measured up to 1 hr by HPLC analysis; type: ADME, Microsome
Method in brief: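 Drug at 2 µM incubated at 37 °C with male liver microsomes at 1 mg/mL, in 0.1 M phosphate buffer pH 7.4 with MgCl2. After 5 min preincubation, reaction started with NADPH. Samples (n=3) taken at 0, 10, 20, 30, 45 and 60 min, quenched with ice-cold acetonitrile, spun, and analysed by HPLC. t1/2 derived from the fitted rate constant k.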

[12] = test system: Proto-oncogene tyrosine-protein kinase receptor Ret (Homo sapiens), P07949 [V804M]; experiment: Inhibition of human Ret V804M mutant (658 to end residues) at 1 uM using KKKVSRSGLYRSPSMPENLNRPR as substrate measured after 40 mins in presence of [gamma33P]ATP by scintillation counting method relative to control; method in brief: as §1
Sequence of Proto-oncogene tyrosine-protein kinase receptor Ret (Homo sapiens), P07949 [V804M] (P07949 whole entry V804M, the tested form may be a part): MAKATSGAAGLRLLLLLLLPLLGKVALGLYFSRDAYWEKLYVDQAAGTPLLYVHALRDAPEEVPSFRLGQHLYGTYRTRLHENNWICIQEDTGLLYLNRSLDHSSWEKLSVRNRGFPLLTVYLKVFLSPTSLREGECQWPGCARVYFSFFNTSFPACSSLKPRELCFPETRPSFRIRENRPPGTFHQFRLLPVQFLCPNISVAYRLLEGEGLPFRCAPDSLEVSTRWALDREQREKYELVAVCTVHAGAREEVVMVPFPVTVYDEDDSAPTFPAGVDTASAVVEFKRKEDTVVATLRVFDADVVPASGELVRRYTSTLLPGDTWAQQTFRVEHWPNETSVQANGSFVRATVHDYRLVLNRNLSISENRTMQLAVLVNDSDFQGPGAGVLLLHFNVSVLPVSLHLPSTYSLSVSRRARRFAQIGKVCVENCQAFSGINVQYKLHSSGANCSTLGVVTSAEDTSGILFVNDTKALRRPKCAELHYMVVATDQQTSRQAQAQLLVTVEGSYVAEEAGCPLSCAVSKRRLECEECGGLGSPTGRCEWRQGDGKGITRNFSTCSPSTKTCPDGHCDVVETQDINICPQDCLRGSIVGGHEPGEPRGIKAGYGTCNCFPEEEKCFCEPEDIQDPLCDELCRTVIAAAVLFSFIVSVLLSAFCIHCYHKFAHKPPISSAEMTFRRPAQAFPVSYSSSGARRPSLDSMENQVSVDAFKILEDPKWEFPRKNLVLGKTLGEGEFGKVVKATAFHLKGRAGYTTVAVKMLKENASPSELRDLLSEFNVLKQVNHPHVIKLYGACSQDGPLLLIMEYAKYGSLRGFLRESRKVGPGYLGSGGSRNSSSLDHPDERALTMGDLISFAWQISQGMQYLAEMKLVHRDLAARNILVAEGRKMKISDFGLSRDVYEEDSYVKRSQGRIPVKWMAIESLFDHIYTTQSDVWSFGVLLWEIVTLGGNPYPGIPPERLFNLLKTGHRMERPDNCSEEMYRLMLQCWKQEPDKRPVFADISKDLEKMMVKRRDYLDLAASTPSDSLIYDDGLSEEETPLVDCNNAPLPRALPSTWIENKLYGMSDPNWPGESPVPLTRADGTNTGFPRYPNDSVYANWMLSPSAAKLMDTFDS

[13] = target: Fibroblast growth factor receptor 2 (Homo sapiens) (UniProt P21802); experiment: Inhibition of recombinant human FGFR2 (456 to 770 residues) at 1 uM using poly(Glu, Tyr) 4:1 as substrate measured after 40 mins in presence of [gamma33P]ATP by scintillation counting method relative to control
[14] = target: 3-phosphoinositide-dependent protein kinase 1 (Homo sapiens) (UniProt O15530); experiment: Inhibition of recombinant human PDK1 (52 to end residues) at 1 uM using PDKtide as substrate measured after 40 mins in presence of [gamma33P]ATP by scintillation counting method relative to control
[15] = target: Dual specificity tyrosine-phosphorylation-regulated kinase 1A (Homo sapiens) (UniProt Q13627); experiment: Inhibition of recombinant full-length human DYRK1A at 1 uM using RRRFRPASPLRGPPK as substrate measured after 40 mins in presence of [gamma33P]ATP by scintillation counting method relative to control
[16] = target: Serine/threonine-protein kinase tousled-like 1 (Homo sapiens) (UniProt Q9UKI8); experiment: Inhibition of recombinant full-length human TLK1 at 1 uM using casein as substrate measured after 40 mins in presence of [gamma33P]ATP by scintillation counting method relative to control
Sequence of Serine/threonine-protein kinase tousled-like 1 (Homo sapiens) (Q9UKI8 whole entry): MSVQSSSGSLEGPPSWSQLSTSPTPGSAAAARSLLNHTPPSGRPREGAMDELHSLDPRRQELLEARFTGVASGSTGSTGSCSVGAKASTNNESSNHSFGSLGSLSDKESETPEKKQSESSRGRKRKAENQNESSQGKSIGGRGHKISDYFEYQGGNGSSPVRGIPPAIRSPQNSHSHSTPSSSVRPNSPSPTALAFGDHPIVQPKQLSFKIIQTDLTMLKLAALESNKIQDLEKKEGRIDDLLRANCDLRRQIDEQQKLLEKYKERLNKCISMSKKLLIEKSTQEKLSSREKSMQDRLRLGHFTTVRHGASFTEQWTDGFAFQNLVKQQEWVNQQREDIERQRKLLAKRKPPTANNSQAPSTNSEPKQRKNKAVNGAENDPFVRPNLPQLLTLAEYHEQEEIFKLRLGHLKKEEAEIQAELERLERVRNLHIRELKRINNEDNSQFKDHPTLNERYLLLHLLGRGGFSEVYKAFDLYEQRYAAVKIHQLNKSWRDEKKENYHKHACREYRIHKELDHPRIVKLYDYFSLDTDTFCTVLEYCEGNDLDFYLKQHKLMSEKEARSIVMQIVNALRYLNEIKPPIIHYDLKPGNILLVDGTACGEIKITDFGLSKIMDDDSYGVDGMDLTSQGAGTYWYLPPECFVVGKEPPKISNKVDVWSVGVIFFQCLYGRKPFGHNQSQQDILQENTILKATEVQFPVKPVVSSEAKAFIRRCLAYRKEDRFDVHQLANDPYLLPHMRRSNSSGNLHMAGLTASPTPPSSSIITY

[17] = target: High affinity nerve growth factor receptor (Homo sapiens) (UniProt P04629); experiment: Inhibition of recombinant human TRKA (440 to end residues) at 1 uM using KKKSPGEYVNIEFG as substrate measured after 40 mins in presence of [gamma33P]ATP by scintillation counting method relative to control
[18] = target: Calcium/calmodulin-dependent protein kinase type II subunit gamma (Homo sapiens) (UniProt Q13555); experiment: Inhibition of recombinant full-length human CaMK2gamma (1 to 330 residues) at 1 uM using calmodulin as substrate measured after 40 mins in presence of [gamma33P]ATP by scintillation counting method relative to control

SMILES: CN(C)C(=O)c1cc2cnc(Nc3ccc(NC(=O)CCCCCCCN=C=S)cc3)nc2n1C1CCCC1
- inhibition [1]: 45%
- inhibition [2]: 34%
- inhibition [3]: 24%
- inhibition [4]: 12%
- inhibition [5]: 36%
- IC50 (MDA-MB-231): 3040 nM
- inhibition [6]: 6%
- IC50 (CDK4/Cyclin D3): 148 nM
- inhibition [7]: 8%
- inhibition [8]: 0%
- inhibition [9]: 15%
- inhibition [10]: 24%
- half-life at 2 µM [11]: 23.1 min
- inhibition [12]: 58%
- inhibition [13]: 27%
- inhibition [14]: 1%
- inhibition [15]: 2%
- inhibition [16]: 7%
- inhibition [17]: 77%
- inhibition [18]: 53%
